Results reported in ChEMBL document CHEMBL5038602, “Potent Lys Patch-Containing Stapled Peptides Targeting PCSK9” (J Med Chem, 2021).
Activity calls are given as the source filed them. No cut-off for these calls is given here. Positions of bridges follow the written chain, without caps; N, C: chain ends. Non-standard residues stand in square brackets, D forms with d. Residues, ends and D or L forms follow the SMILES beside them. ξ: configuration not given here. S5 = C=CCCC[C@](C)(N)C(=O)O; Orn = NCCC[C@H](N)C(=O)O; ξK = NCCCCC(N)C(=O)O; ξA = CC(N)C(=O)O

Tests used:
[1] = target: T1, Proprotein convertase subtilisin/kexin type 9 (Homo sapiens, UniProt Q8NBP7); assay: Binding affinity to human PCSK9 by surface plasmon resonance
T1 sequence (Q8NBP7 31-152 limits assumed): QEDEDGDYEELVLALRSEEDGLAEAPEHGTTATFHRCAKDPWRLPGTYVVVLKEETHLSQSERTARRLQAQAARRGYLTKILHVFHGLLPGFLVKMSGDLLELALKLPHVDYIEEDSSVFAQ
T1 sequence (Q8NBP7 153-692 limits assumed): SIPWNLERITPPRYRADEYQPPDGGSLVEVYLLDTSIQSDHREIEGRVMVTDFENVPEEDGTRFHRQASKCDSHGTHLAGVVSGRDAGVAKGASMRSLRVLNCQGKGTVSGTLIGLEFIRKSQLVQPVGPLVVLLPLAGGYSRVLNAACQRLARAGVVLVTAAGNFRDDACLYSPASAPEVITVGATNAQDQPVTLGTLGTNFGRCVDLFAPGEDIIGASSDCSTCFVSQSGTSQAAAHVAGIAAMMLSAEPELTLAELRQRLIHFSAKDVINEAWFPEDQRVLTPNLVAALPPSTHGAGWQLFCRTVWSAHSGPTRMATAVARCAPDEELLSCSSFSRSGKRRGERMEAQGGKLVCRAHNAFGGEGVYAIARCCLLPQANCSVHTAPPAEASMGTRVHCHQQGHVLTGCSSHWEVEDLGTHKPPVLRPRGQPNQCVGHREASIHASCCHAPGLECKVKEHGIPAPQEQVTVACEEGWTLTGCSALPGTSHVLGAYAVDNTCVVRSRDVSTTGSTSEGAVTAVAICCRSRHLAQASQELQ
Procedure, shortened: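 Recombinant human His-tagged PCSK9 (Gln31–Gln692, HEK293-expressed) at 14 µg/mL amine-coupled onto Ni-NTA chip, ~1000–4000 RU. Buffer 25 mM Tris-HCl, 5 mM CaCl2, 100 mM NaCl, 0.01% P20, pH 7.5, 5% DMSO in running buffer. 25°C. Double-referenced sensorgrams; KD from steady-state equilibrium responses fit to a 4-parameter model, or kinetics fit 1:1.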

HepG2 = assay: Cytotoxicity against human HepG2 cells assessed as reduction in cell viability at 0.4 to 10 uM for 48 hrs by SRB assay; format: toxicity, cell-based; conditions: hepg2, 48 h, dose 0.4-10 µM
Procedure, shortened: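 HepG2 cells seeded 2000/well 24 h before treatment. Compounds at 0.4, 1.1, 3.3 and 10 µM in DMEM, 48 h at 37°C. SRB staining 30 min at 37°C, dye dissolved in 10 mM Tris base, absorbance at 560 nm. Triplicate wells averaged and normalized to untreated cells.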

[2] = Reversal of LDL uptake in human HepG2 cells at 10 uM for 2 hrs preincubation with PCSK9 followed by LDL addition and measured after 4 hrs by fluorimetry method relative to control; format: functional; conditions: time 6 hrs
Procedure, shortened: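 HepG2 cells seeded 40000/well, serum-starved 24 h in DMEM with 5% LPDS. Human His-PCSK9 (20–50 nM) preincubated 30–60 min at room temperature ± compounds (10 µM to 0.0001 µM, 0.1% DMSO). Cells then exposed 2 h at 37°C. LDL-BODIPY added to 10 µg/mL final for 4 h. Fluorescence read at ex 480/em 520 nm. Expressed as % maximal LDL-BODIPY incorporation; EC50 by non-linear fit.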

[3] = Effect on mast cell degranulation in human LAD2 cells assessed as CCL3 release measured after 2 hrs by Luminex bead based assay; format: functional
Procedure, shortened: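 LAD2 human mast cells in StemPro 34 medium, 0.2×10^6 cells/well. Supernatant CCL3 quantified by Luminex magnetic bead kit.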

[4] = target: T1, Proprotein convertase subtilisin/kexin type 9; assay: Binding affinity to human PCSK9

Kd [1] [nM] | Compound | Activity (HepG2) | also measured
133 | CC(=O)N[C@H](C(=O)N[C@H](C(=O)N[C@@H](Cc1ccccc1)C(=O)N[C@H](C(=O)N[C@@H](CO)C(=O)N[C@@H](Cc1c[nH]c2ccccc12)C(=O)N[C@H]1CCCCNC(=O)C[C@@H](C(=O)N[C@@H](Cc2c[nH]c3ccccc23)C(=O)N[C@H](C(=O)N[C@@H](CCCCN)C(=O)N[C@@H](CCCCN)C(=O)N[C@@H](C)C(=O)N[C@@H](CCCCN)C(=O)N[C@@H](CCCCN)C(=O)N[C@H](CCCCN)C(N)=O)C(C)C)NC(=O)[C@H](CC(C)C)NC(=O)[C@H](Cc2ccc(O)cc2)NC(=O)[C@H](CCC(=O)O)NC1=O)[C@@H](C)O)C(C)C)[C@@H](C)O |  | 
1100 | CC(=O)N[C@@H](Cc1cnc[nH]1)C(=O)N[C@H](C(=O)N[C@@H](Cc1ccccc1)C(=O)N[C@@H](CC(N)=O)C(=O)N[C@@H](CO)C(=O)N[C@@H](Cc1c[nH]c2ccccc12)C(=O)N[C@@H](CCC(=O)O)C(=O)N[C@@H](CCC(=O)O)C(=O)N[C@@H](Cc1ccc(O)cc1)C(=O)N[C@@H](CC(C)C)C(=O)N[C@@H](CC(=O)O)C(=O)N[C@@H](Cc1c[nH]c2ccccc12)C(=O)N[C@H](C(=O)NC(CCCCN)C(=O)NC(CCCCN)C(=O)NC(CCCCN)C(N)=O)C(C)C)C(C)C (some centres not stated) (Ac-HVFNSWEEYLDWV[ξK][ξK][ξK]-NH2) | Non-Toxic | 
5300 | CC(=O)N[C@@H](Cc1cnc[nH]1)C(=O)N[C@H](C(=O)N[C@@H](Cc1ccccc1)C(=O)N[C@@H](CC(N)=O)C(=O)N[C@@H](CO)C(=O)N[C@@H](Cc1c[nH]c2ccccc12)C(=O)N[C@H]1CCCCNC(=O)C[C@@H](C(=O)N[C@@H](Cc2c[nH]c3ccccc23)C(=O)N[C@H](C(N)=O)C(C)C)NC(=O)[C@H](CC(C)C)NC(=O)[C@H](Cc2ccc(O)cc2)NC(=O)[C@H](CCC(=O)O)NC1=O)C(C)C (Ac-HVFNSWKEYLDWV-NH2; lactam 7-11) | Non-Toxic | 
19 | CC(=O)N[C@@H](Cc1cnc[nH]1)C(=O)N[C@H](C(=O)N[C@@H](Cc1ccccc1)C(=O)N[C@@H](CC(N)=O)C(=O)N[C@@H](CO)C(=O)N[C@@H](Cc1c[nH]c2ccccc12)C(=O)N[C@H]1CCCCNC(=O)C[C@@H](C(=O)N[C@@H](Cc2c[nH]c3ccccc23)C(=O)N[C@H](C(=O)N[C@@H](CCCCN)C(=O)N[C@@H](CCCCN)C(=O)N[C@@H](CCCCN)C(=O)N[C@@H](CCCCN)C(=O)N[C@@H](CCCCN)C(=O)N[C@@H](CCCCN)C(N)=O)C(C)C)NC(=O)[C@H](CC(C)C)NC(=O)[C@H](Cc2ccc(O)cc2)NC(=O)[C@H](CCC(=O)O)NC1=O)C(C)C (Ac-HVFNSWKEYLDWVKKKKKK-NH2; lactam 7-11) | Non-Toxic | 
757 | CC(=O)N[C@@H](Cc1cnc[nH]1)C(=O)N[C@H](C(=O)N[C@@H](Cc1ccccc1)C(=O)N[C@@H](CC(N)=O)C(=O)N[C@@H](CO)C(=O)N[C@@H](Cc1c[nH]c2ccccc12)C(=O)N[C@H]1CCCCNC(=O)C[C@@H](C(=O)N[C@@H](Cc2c[nH]c3ccccc23)C(=O)N[C@H](C(=O)NC(CCCCN)C(=O)NC(CCCCN)C(=O)NC(CCCCN)C(N)=O)C(C)C)NC(=O)[C@H](CC(C)C)NC(=O)[C@H](Cc2ccc(O)cc2)NC(=O)[C@H](CCC(=O)O)NC1=O)C(C)C (some centres not stated) (Ac-HVFNSWKEYLDWV[ξK][ξK][ξK]-NH2; lactam 7-11) | Non-Toxic | 
7 | CC(=O)N[C@@H](Cc1cnc[nH]1)C(=O)N[C@H](C(=O)N[C@@H](Cc1ccccc1)C(=O)N[C@@H](CCCNC(=N)N)C(=O)N[C@@H](CO)C(=O)N[C@@H](Cc1c[nH]c2ccccc12)C(=O)N[C@@]1(C)CCC/C=C\CCC[C@@](C)(C(=O)N[C@@H](Cc2c[nH]c3ccccc23)C(=O)N[C@H](C(=O)N[C@@H](CCCCN)C(=O)N[C@@H](CCCCN)C(=O)N[C@@H](CCCCN)C(=O)N[C@@H](CCCCN)C(=O)N[C@@H](CCCCN)C(=O)N[C@@H](CCCCN)C(N)=O)C(C)C)NC(=O)[C@H](CC(C)C)NC(=O)[C@H](Cc2ccc(O)cc2)NC(=O)[C@H](CCC(=O)O)NC1=O)C(C)C (Ac-HVFRSW[S5]EYL[S5]WVKKKKKK-NH2; staple (Z) 7-11) | Non-Toxic | 
1100 | CC(=O)N[C@@H](Cc1cnc[nH]1)C(=O)N[C@H](C(=O)N[C@@H](Cc1ccccc1)C(=O)N[C@@H](CCCN)C(=O)N[C@@H](CO)C(=O)N[C@@H](Cc1c[nH]c2ccccc12)C(=O)N[C@@H](CCC(=O)O)C(=O)N[C@@H](CCC(=O)O)C(=O)N[C@@H](Cc1ccc(O)cc1)C(=O)N[C@@H](CC(C)C)C(=O)N[C@@H](CC(=O)O)C(=O)N[C@@H](Cc1c[nH]c2ccccc12)C(=O)N[C@H](C(N)=O)C(C)C)C(C)C (Ac-HVF[Orn]SWEEYLDWV-NH2) | Non-Toxic | 
72.5 | CC(=O)N[C@H](C(=O)N[C@H](C(=O)N[C@@H](Cc1ccccc1)C(=O)N[C@H](C(=O)N[C@@H](CO)C(=O)N[C@@H](Cc1c[nH]c2ccccc12)C(=O)N[C@@H](CCC(=O)O)C(=O)N[C@@H](CCC(=O)O)C(=O)N[C@@H](Cc1ccc(O)cc1)C(=O)N[C@@H](CC(C)C)C(=O)NC(C)C(=O)N[C@@H](Cc1c[nH]c2ccccc12)C(=O)N[C@H](C(=O)N[C@@H](CCCCN)C(=O)N[C@@H](CCCCN)C(=O)N[C@@H](CCCCN)C(=O)N[C@@H](CCCCN)C(=O)N[C@@H](CCCCN)C(=O)N[C@@H](CCCCN)C(N)=O)C(C)C)[C@@H](C)O)C(C)C)[C@@H](C)O (some centres not stated) (Ac-TVFTSWEEYL[ξA]WVKKKKKK-NH2) |  | 
3900 | CC(=O)N[C@H](C(=O)N[C@H](C(=O)N[C@@H](Cc1ccccc1)C(=O)N[C@H](C(=O)N[C@@H](CO)C(=O)N[C@@H](Cc1c[nH]c2ccccc12)C(=O)N[C@H]1CCCCNC(=O)C[C@@H](C(=O)N[C@@H](Cc2c[nH]c3ccccc23)C(=O)N[C@H](C(N)=O)C(C)C)NC(=O)[C@H](CC(C)C)NC(=O)[C@H](Cc2ccc(O)cc2)NC(=O)[C@H](CCC(=O)O)NC1=O)[C@@H](C)O)C(C)C)[C@@H](C)O (Ac-TVFTSWKEYLDWV-NH2; lactam 7-11) | Non-Toxic | Activity [2]: 52%; EC50 ([3]; Homo sapiens, LAD2, 2 h): > 5000 nM; Emax ([3]; time 2 hrs): 716.6 pg/mL
1000 | CC(=O)N[C@H](C(=O)N[C@H](C(=O)N[C@@H](Cc1ccccc1)C(=O)N[C@H](C(=O)N[C@@H](CO)C(=O)N[C@@H](Cc1c[nH]c2ccccc12)C(=O)N[C@H]1CCCCNC(=O)C[C@@H](C(=O)N[C@@H](Cc2c[nH]c3ccccc23)C(=O)N[C@H](C(=O)N[C@@H](CCCCN)C(=O)N[C@@H](CCCCN)C(=O)N[C@@H](CCCCN)C(N)=O)C(C)C)NC(=O)[C@H](CC(C)C)NC(=O)[C@H](Cc2ccc(O)cc2)NC(=O)[C@H](CCC(=O)O)NC1=O)[C@@H](C)O)C(C)C)[C@@H](C)O (Ac-TVFTSWKEYLDWVKKK-NH2; lactam 7-11) | Non-Toxic | 
25 | CC(=O)N[C@H](C(=O)N[C@H](C(=O)N[C@@H](Cc1ccccc1)C(=O)N[C@H](C(=O)N[C@@H](CO)C(=O)N[C@@H](Cc1c[nH]c2ccccc12)C(=O)N[C@H]1CCCCNC(=O)C[C@@H](C(=O)N[C@@H](Cc2c[nH]c3ccccc23)C(=O)N[C@H](C(=O)N[C@@H](CCCCN)C(=O)N[C@@H](CCCCN)C(=O)N[C@@H](CCCCN)C(=O)N[C@@H](CCCCN)C(=O)N[C@@H](CCCCN)C(=O)N[C@@H](CCCCN)C(N)=O)C(C)C)NC(=O)[C@H](CC(C)C)NC(=O)[C@H](Cc2ccc(O)cc2)NC(=O)[C@H](CCC(=O)O)NC1=O)[C@@H](C)O)C(C)C)[C@@H](C)O (Ac-TVFTSWKEYLDWVKKKKKK-NH2; lactam 7-11) | Non-Toxic | 
6500 | CC(=O)N[C@H](C(=O)N[C@H](C(=O)N[C@@H](Cc1ccccc1)C(=O)N[C@H](C(=O)N[C@@H](CO)C(=O)N[C@@H](Cc1c[nH]c2ccccc12)C(=O)N[C@@]1(C)CCC/C=C\CCC[C@@](C)(C(=O)N[C@@H](Cc2c[nH]c3ccccc23)C(=O)N[C@H](C(N)=O)C(C)C)NC(=O)[C@H](CC(C)C)NC(=O)[C@H](Cc2ccc(O)cc2)NC(=O)[C@H](CCC(=O)O)NC1=O)[C@@H](C)O)C(C)C)[C@@H](C)O (Ac-TVFTSW[S5]EYL[S5]WV-NH2; staple (Z) 7-11) | Non-Toxic | Activity [2]: 42.7%
 | Ac-HVCNSWEEYLDWV-NH2 | Non-Toxic | Activity [1]: inactive
1200 | Ac-HVFKSWEEYLDWV-NH2 | Non-Toxic | 
3900 | Ac-HVFNSWEEYLDWV-NH2 | Non-Toxic | Activity [2]: 62.4%
865 | Ac-HVFRSWEEYLDWV-NH2 | Non-Toxic | 
 | Ac-TVATSWEEYLDWV-NH2 |  | Activity [1]: inactive
7000 | Ac-TVFTSWAEYLDWV-NH2 | Non-Toxic | 
 | Ac-TVFTSWEEALDWV-NH2 | Non-Toxic | 
8600 | Ac-TVFTSWEEYLAWV-NH2 |  | 
1600 | Ac-TVFTSWEEYLDWVKKK-NH2 | Non-Toxic | Activity [2]: 72.3%; Kd [4]: 1600 nM
424 | Ac-TVFTSWEEYLDWVKKKKKK-NH2 | Non-Toxic | Kd [4]: 424 nM
